Sampled rows, rich in hits. Any-hit rate of the full collection: about 2.6%.
CHO parental Ca: signal in parental CHO cells, OX1R antagonist counter-screen. parental CHO-K1, ATP-induced calcium, Fluo-8 fluorescence. inhibition, % at 5.6 µM. 0.63% of 330,000 active. AID 463079;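 active means inhibition above that plate's mean sample inhibition plus 3 SD, cut at about 26% in these data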
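Measured by: calcium-sensitive Fluo-8 fluorescence / Test system: CHO parental line / Controls: ATP-challenged DMSO wells low, unchallenged DMSO wells high / Measure: % inhibition / Compound: single nominal dose of 5.6 µM per compound / Replicates: single well per compound, no replicates / Reagent: ATP as calcium-mobilizing challenge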
OXTR potentiator: potentiators of human oxytocin receptor; P30559; CHO-OTR cells, Fluo-8 calcium fluorescence, potentiator mode; 0% = oxytocin EC15, 100% = EC100; activation, % at 3 µM; 0.061% of 320,000 active; AID 2445;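 active means activation above that plate's cutoff, the mean activation of tested compounds plus 3 SD, cut at about 6.6% in these data, passing the limit was not always enough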
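Assay system: CHO-OTR cells, human receptor / Also added: oxytocin at about EC15, sub-maximal agonist stimulus / Dosing: single dose, 3.0 µM nominal final compound concentration / Incubation: 6 min pre-incubation, 100 s read / Technique: Fluo-8 calcium dye fluorescence / Read-out: % activation vs EC15 and EC100 oxytocin / Benchmarks: EC15 oxytocin low, 75 nM oxytocin high / Replicates: singlicate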
V1aR counter: activates human V1a receptor in oxytocin agonist counter-screen; P37288; CHO-V1R cells, Fluo-8 calcium fluorescence, agonist mode; 0% DMSO, 100% 3 nM vasopressin; activation, % at 3 µM; 0.25% of 320,000 active;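 active means activation above the mean activation of all tested compounds plus 3 SD, per screening run, cut at about 20% in these data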;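 further: signal is peak over basal fluorescence ratio across a 100 second FLIPR read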
Target sequence (P37288 whole entry, looked up): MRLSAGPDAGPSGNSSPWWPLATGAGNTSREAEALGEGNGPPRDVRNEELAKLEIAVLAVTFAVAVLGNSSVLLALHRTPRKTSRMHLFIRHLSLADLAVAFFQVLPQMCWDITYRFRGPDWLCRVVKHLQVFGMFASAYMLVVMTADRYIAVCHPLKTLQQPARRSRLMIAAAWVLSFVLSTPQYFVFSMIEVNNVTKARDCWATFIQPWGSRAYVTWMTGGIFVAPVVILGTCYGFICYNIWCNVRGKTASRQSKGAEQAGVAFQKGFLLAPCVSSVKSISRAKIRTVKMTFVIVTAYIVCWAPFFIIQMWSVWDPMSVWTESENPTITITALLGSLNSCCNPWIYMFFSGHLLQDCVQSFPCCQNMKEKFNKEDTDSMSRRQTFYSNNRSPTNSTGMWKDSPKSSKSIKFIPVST
OXTR ag: activates the human oxytocin receptor; CHO-OTR cells, Fluo-8 calcium fluorescence; normalized: DMSO 0%, oxytocin 100%; activation, % at 3 µM; 0.32% of 320,000 active; AID 2435;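 active means activation above the mean of all tested compounds plus 3 SD, cutoff set per screening run, cut at about 20% in these data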;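 further: peak over basal fluorescence ratio from a 100 s FLIPR kinetic read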
OX1R antag-1: OX1R (human) antagonism. O43613. OX1R-expressing cells, FRET antagonist read-out. inhibition, % at 6.6 µM. 1.8% of 330,000 active; in the data active means inhibition mostly above about 38%, no sharp cut-off; inactive means mostly below about 40%
OX1R antag-2: blocks the human orexin 1 receptor. O43613. CHO/OX1R cells, Fluo-8 calcium fluorescence, orexin A. inhibition, % at 5 µM. 0.43% of 330,000 active. AID 434989;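 active means inhibition above its plate's threshold, mean inhibition of all tested compounds on the plate plus 3 SD, cut at about 37% in these data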
Numbers stand for hits; n = inactive; x = no result shown.

SMILES | CHO parental Ca | OXTR potentiator | V1aR counter | OXTR ag | OX1R antag-1 | OX1R antag-2
Cc1cc(C)n2nc(C(=O)OCC(=O)Nc3ccc(F)cc3F)nc2n1 | n | n | n | n | n | n
CC(=O)N1CCN(c2ccc([N+](=O)[O-])c(NCc3cccnc3)c2)CC1 | n | n | n | n | 42 | n
COc1cc2[nH]c(Cl)c([N+](=O)[O-])c2cc1OC | n | n | n | n | 73 | n
O=C(CCCc1nc(-c2ccc(Cl)cc2)no1)NC1CCCC1 | 48.2 | n | n | n | n | n
O=C(CN1CCN(c2ccccc2O)CC1)Nc1cc(S(=O)(=O)N2CCCC2)ccc1Cl | n | n | n | n | n | n
Cc1ccc(S(=O)(=O)NCc2ccncc2)cc1C | 33 | n | n | n | n | 41
COc1ccccc1NC(=O)CSc1nc2ccccc2c(=O)n1C | 50 | n | n | n | 48 | n
Cc1ccc(NC(=O)CSC2=C(C#N)C(c3ccco3)CC(=O)N2)cc1 (centres undefined) | n | n | n | n | n | n
CCOC(=O)c1c(C)[nH]c(C)c1S(=O)(=O)N(C)CC(=O)N1CCN(c2ccc(OC)cc2)CC1 | n | n | n | n | n | n
Cc1ccc(NC(=O)COC(=O)Cn2nc(C)c([N+](=O)[O-])c2C)c([N+](=O)[O-])c1 | n | n | n | n | n | n
Cc1cc(NC(=O)c2ccc(COc3ccccc3Cl)o2)no1 | 53.1 | n | n | n | n | n
C=CCn1c(=O)[nH]c2nc3cc(N=CN(C)C)c(C)cc3nc2c1=O | n | n | n | n | 73 | n
O=C(N/N=C\c1c(O)ccc2ccccc12)c1cncc(Br)c1 | 67 | n | 155 | 152 | 73 | 63
Cc1sc(NC(=O)c2ccc(Cl)s2)c(C(N)=O)c1C | n | n | n | n | 47 | n
CCOn1c(=O)c(-c2ccccc2)[n+]([O-])c2ccccc21 | n | n | n | n | n | n
COCc1cc(=O)[nH]c2cc(NC(=O)C(C)(C)CCl)c(C)cc12 | n | n | n | n | n | n
CC(=O)Nc1ccc2nc3c(=O)n(C)c(=O)n(C)c3nc2c1 | n | n | n | n | 60 | n
CC1CC(C)CN(C(=O)CSc2nc(N)cc(=O)[nH]2)C1 (centres undefined) | n | n | n | n | n | n
O=[N+]([O-])c1ccc(NC(=S)NCCc2ccccc2)cc1 | 51.2 | n | n | n | 47.3 | n
C=CCOc1ccc(CN(C)c2ccc(S(=O)(=O)N3CCN(C)CC3)cc2[N+](=O)[O-])cc1 | n | n | n | n | n | n
O=C(CSCc1ccc(Br)cc1)Nc1ccc(S(=O)(=O)N2CCOCC2)cc1 | n | n | n | n | n | n
COc1cccc(CN2CCNC(=O)C2CC(=O)N(C)CCC2CCOCC2)c1OC (centres undefined) | n | n | n | n | n | n
COc1ccc(C2/C=C\CN(S(=O)(=O)c3cccc4cccnc34)CC(=O)N2Cc2ccc(F)cc2)cc1 (centres undefined) | n | n | n | n | n | n
Cc1ccc(N2CCN(S(=O)(=O)c3ccc(-n4cnnn4)cc3)CC2)c(C)c1 | n | n | n | n | n | n
O=C(CSc1cccc2cccnc12)Nc1cc(C(=O)O)cc(C(=O)O)c1 | n | n | n | n | n | n
SMILES | CHO parental Ca | OXTR potentiator | V1aR counter | OXTR ag | OX1R antag-1 | OX1R antag-2
CCc1noc(C)c1C(=O)OCC(=O)Nc1nc(-c2ccc(F)c(F)c2)cs1 | 35.8 | n | n | n | n | 69.0
Cc1ccccc1NC(=O)CSc1nnc(NC(=O)c2ccco2)s1 | n | n | n | n | n | n
O=C(Nc1cccc(C(F)(F)F)c1)Oc1ccc(Cl)c2cccnc12 | 62 | n | n | n | n | n
Cc1noc(C)c1S(=O)(=O)Nc1ccc(C(=O)N2CCN(c3cccc(Cl)c3)CC2)cc1 | 33.2 | n | n | n | n | 56.5
Cc1c(C#N)c(O)[nH]c(=O)c1N=Nc1ccc(Cl)c(C(=O)O)c1 | n | n | n | n | n | n
CC(=O)Oc1ccc(C(=O)Nc2cccnc2)cc1 | n | n | n | n | n | n
CN(C)c1ccc(/C=N/N(CCO)C2=NS(=O)(=O)c3ccccc32)cc1 | 53 | n | n | n | n | 48
CCOc1ccccc1OCCCCCc1c(C)n[nH]c1C | n | n | n | n | n | n
O=C(NCc1ccc(F)cc1)C1CCCN1S(=O)(=O)c1cccc2nsnc12 (centres undefined) | n | n | n | n | 54.8 | n
Cn1nccc1C(=O)N1CCN(c2ccccc2F)CC1 | n | n | n | n | n | n
COc1ccc(/C=C(\NC(=O)c2ccco2)C(=O)NCCc2nc3ccccc3[nH]2)cc1 | n | n | n | n | 46 | n
CCc1c(C)sc(NC(=S)Nc2cccnc2)c1C(=O)OC | n | n | n | n | n | n
COc1ccccc1OCC(=O)NNC(=O)C1CCN(c2ncnc3sc(C)c(C)c23)CC1 | n | n | n | n | n | n
N=c1c(C(=O)NC2CCCC2)cc2c(=O)n3ccccc3nc2n1CC1CCCO1 (centres undefined) | n | n | n | n | 50 | n
COc1c(C)cc(C(=O)C2CCCN(C(=O)c3ccoc3)C2)cc1C (centres undefined) | n | n | n | n | 51 | n
CCOC(=O)C1=NN(C(=O)c2cccc(Br)c2)C(O)(C(C)(C)C)C1 (centres undefined) | n | n | n | 20 | n | n
CC1C(=O)N(Cc2ccccc2F)c2ccccc2N1C(=O)c1c(F)cccc1F (centres undefined) | 62 | n | n | n | n | n
CCCCC(=O)N/N=C/c1ccc(N2CCOCC2)c([N+](=O)[O-])c1 | n | n | n | n | n | n
NC(=O)CC(NC(=O)c1ccc(Br)cc1)c1ccc(N2CCCCCC2)c([N+](=O)[O-])c1 (centres undefined) | n | n | n | n | n | n
CCOc1ccccc1N1CCN(C(=O)c2ccccc2SCC(=O)N2CCCC2)CC1 | n | n | n | n | n | n
Cc1ccc(-n2[nH]c(C)c(/C=N/NC(=O)c3ccc(O)cc3O)c2=O)cc1 | n | n | n | n | 38 | n
Nc1nonc1-n1nnc(C(=O)N/N=C/c2cccc(F)c2)c1-c1ccc2c(c1)OCO2 | n | n | n | n | n | n
CCn1cc(C(=O)N2CCN(c3ccc(OC)cc3)CC2)c(=O)c2cc(S(=O)(=O)N3CCOCC3)ccc21 | n | n | n | n | n | n
CC1CCC2(CC1)NC(=O)N(CC(=O)Nc1ccc(N3CCOCC3)cc1)C2=O (centres undefined) | 71 | n | n | n | n | n
CC(C)(C)OC(=O)CC[C@@H](C(=O)NCCCCCCCCCCC(=O)N1CCN(C(=O)OC(C)(C)C)CC1)n1cc(CCCCCNC(=O)OC(C)(C)C)nn1 | n | n | n | n | n | n

Source: PubChem BioAssay (The Scripps Research Institute Molecular Screening Center)
